The results in this text go back to PubChem BioAssay.

The nature of experiment [1]: inhibitors of TNFa-induced NFkB p65 translocation, primary screen, imaging, HUVEC, MLSMR starter and 10KST1 sets (AID 438;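 active = inhibition above 20% together with a positive visual image hit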;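 also: compound added about 3h40 before a 20 min TNFalpha stimulation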;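 as to inhibition: signal is the nuclear over cytoplasmic p65 intensity ratio per well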). The settings on record: HUVEC TNFa-induced p65 nuclear translocation; cell count: measured here: nuclei count (cytotoxicity indicator), at 2.08 µM; inhibition: at 2 µM, stronger effect = higher value, 0% TNFa-plus-vehicle, 100% no-TNFa wells.
Experiment [2] can be described thus: reduction of polyQ htt aggregates in cells – imaging, exon1htt(103Q)mCFP cells, high-content imaging, primary screen (AID 483;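 active = visual image review flags a hit and inhibition of aggregation exceeds 20%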;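 also: compound exposure lasted 3 days before fixation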;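 as to nuclei count: percent of the per-plate median nuclei count of sample wells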). The settings on record: exon1htt(103Q)mCFP cell line, aggregate imaging, at 2 µM; inhibition of aggregation: stronger effect = higher value; nuclei count: measured here: cell count, toxicity.
Experiment [3] in a line: endothelial E-selectin expression blockers – imaging, HUVEC, immunofluorescence, MLSMR starter and 10KST1 sets, primary screen (AID 487;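 active = visually confirmed hit in the image check and inhibition above 20%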;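 as to inhibition: signal is fraction of cell area covered by stained E-selectin grains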;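 as to nuclei count: 100% = median nuclei count of all wells on the same plate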). The settings on record: HUVEC TNFalpha-induced E-selectin immunofluorescence imaging, at 2 µM; inhibition: stronger effect = higher value; nuclei count: measured here: cell number, toxicity.
The target of experiment [4] is Voltage-gated potassium channel subunit beta-2 (Rattus norvegicus) (UniProt P62483). Nature of the experiment: inhibitors of rat Kvbeta2 reductase activity – biochemical, NADPH fluorescence, primary screen (AID 622).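 Also: slope of raw intensity against log time taken from 70 to 1610 s.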 The settings on record: recombinant KvBeta, 4-cyanobenzaldehyde reduction, at 10 µM, stronger effect = higher value.
Chain of Voltage-gated potassium channel subunit beta-2 (Rattus norvegicus) (P62483 whole entry, looked up): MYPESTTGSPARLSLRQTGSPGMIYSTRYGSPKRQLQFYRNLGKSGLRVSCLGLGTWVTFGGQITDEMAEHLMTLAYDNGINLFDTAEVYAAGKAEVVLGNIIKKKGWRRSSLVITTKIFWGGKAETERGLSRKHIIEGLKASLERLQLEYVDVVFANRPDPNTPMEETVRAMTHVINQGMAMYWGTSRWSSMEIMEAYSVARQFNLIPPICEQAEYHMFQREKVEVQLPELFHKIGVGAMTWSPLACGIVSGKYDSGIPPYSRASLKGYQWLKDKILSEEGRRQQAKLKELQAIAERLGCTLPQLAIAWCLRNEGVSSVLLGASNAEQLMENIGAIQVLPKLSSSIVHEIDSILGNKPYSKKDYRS
For experiment [5] the target is unchanged. Nature of the experiment: enhancers of rat Kvbeta2 NADPH turnover – biochemical, NADPH fluorescence, primary screen (AID 623;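 active = NADPH fluorescence slope more negative than the mean of all samples by about 3 SD, 99.7% confidence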;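 also: fluorescence intensity change per second fitted from 20 to 320 s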). The settings on record: Recombinant KvBeta, NADPH fluorescence decrease slope, 10 min; at 10 µM; stronger effect = lower value.
Experiment [6] deals with Muscarinic acetylcholine receptor M4 (Homo sapiens) (UniProt P08173). As to the kind of experiment: M4-linked GIRK flux change, two-sided – cell-based, HEK293 M4/GIRK, thallium flux, BTC-AM, M4 allosteric agonist project, primary screen (AID 625;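 active = fluorescence slope after compound addition differing from the mean of all tested samples at 99.7% confidence, mostly higher but some lower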;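 also: thallium influx through GIRK channels coupled to M4 in HEK293 cells with BTC-AM dye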). The settings on record: at 10 µM, actives lie on both sides. Summed up:
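System: HEK293 cells with M4 receptor and GIRK channels | Incubation: Cells overnight at 37 °C, BTC-AM loading 1 h, reads 2 min total | Technique: Kinetic BTC-AM fluorescence sampled at 1 Hz, 10 s pre-addition baseline | Measure: Post-addition slope, 15–24 s, of baseline-normalized fluorescence | Control set: Carbachol positive, DMSO negative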

Experiment [7] is described as follows: blockers of RIG-like receptor reporter activation – cell-based, Sendai virus stimulus, luciferase, 10K MLSCN set, TLR/RLR signaling modifier project, primary screen (AID 602276;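 active = inhibition at or above 50% at 10 µM; inactive = inhibition below 50%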;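 also: firefly luciferase from ISG56 promoter only with Renilla not read in this screen; 0% = Sendai virus plus DMSO and 100% = medium plus DMSO without virus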). The settings on record: HEK293 RL24 IRF3 luciferase reporter, at 10 µM, stronger effect = higher value. (In general: A reporter such as luciferase makes a cellular process visible.)
Experiment [8] is described as follows: TLR3 IRF3 reporter activation blockers – cell-based, poly I:C stimulus, luciferase, 10K MLSCN set, primary screen (AID 602277;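 active = inhibition of the reporter signal at or above 50%; inactive = inhibition below 50%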). The settings on record: HEK293-TLR3 RL24 IRF3 luciferase reporter, at 10 µM, stronger effect = higher value.

Each structure is given as a SMILES string. Calls of active or inactive are those of the source.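 The calls were made as follows, unless noted: active = fluorescence slope higher than the sample average by over 3 SD (cut at about -0.22 in these data, passing the limit was not always enough); inactive = the rest.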

Chain of Muscarinic acetylcholine receptor M4 (Homo sapiens) (P08173 whole entry, looked up): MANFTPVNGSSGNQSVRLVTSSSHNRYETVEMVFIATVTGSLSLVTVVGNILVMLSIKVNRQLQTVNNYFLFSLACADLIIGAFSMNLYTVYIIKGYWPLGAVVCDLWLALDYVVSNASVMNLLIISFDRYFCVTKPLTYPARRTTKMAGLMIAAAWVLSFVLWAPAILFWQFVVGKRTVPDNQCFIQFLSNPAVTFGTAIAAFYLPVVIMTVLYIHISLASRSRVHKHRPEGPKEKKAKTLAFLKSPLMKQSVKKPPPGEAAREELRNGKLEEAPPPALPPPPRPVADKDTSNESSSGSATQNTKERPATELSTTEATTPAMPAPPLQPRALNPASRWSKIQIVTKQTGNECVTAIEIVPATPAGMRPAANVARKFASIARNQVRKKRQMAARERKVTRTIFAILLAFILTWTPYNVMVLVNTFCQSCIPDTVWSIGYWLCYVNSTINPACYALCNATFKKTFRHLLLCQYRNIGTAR

Consider `Oc1ccccc1C1=Nc2nc3ccccc3n2C(c2ccccc2)C1` (centres undefined), for which the cell count in experiment [1] came to 579. Further, the inhibition is 6.8% (inactive) in experiment [1], -49.5% (inactive) in experiment [3], -38.4% (inactive) in experiment [7] and -68.7% (inactive) in experiment [8]. Moreover, the inhibition of aggregation in experiment [2] is 3.6% (inactive). For the same compound, the nuclei count came out at 107% in experiment [2] and 102% in experiment [3]. Moreover, the fluorescence slope in experiment [4] is -0.539 (inactive); in experiment [6], 0.00255 (inactive). Besides, the NADPH fluorescence slope in experiment [5] was -7.3e-05 (inactive).

`CCC(=NC(C)c1ccccc1)c1c(O)n(C)c(=O)n(C)c1=O` (centres undefined): in experiment [1], the cell count turned out to be 287. Further, the inhibition in experiment [1] is 9.3% (inactive); in experiment [3] it was -50.4% (inactive); in experiment [7], 8.09% (inactive); in experiment [8], -40% (inactive). For the same compound, in experiment [2], the inhibition of aggregation is 3.2% (inactive). The results for the nuclei count in experiment [2] and in experiment [3] were 72.1% and 133%, respectively. In addition, the fluorescence slope in experiment [4] was -0.518 (inactive); in experiment [6], 0.00372 (inactive). Moreover, the NADPH fluorescence slope in experiment [5] is -0.000132 (inactive).

In the case of `COc1ccc(NC(=O)N2CCC(O)(c3cccnc3)CC2)c(OC)c1`, in experiment [1], the cell count worked out at 643. Besides, the inhibition in experiment [1] is -6.3% (inactive); in experiment [3], -161% (inactive); in experiment [7], 10.9% (inactive); in experiment [8], 12.7% (inactive). The inhibition of aggregation in experiment [2] is 13% (inactive). Also, the nuclei count was 88.6% in experiment [2] and 145% in experiment [3]. Also, the fluorescence slope was -0.558 (inactive) in experiment [4] and 0.00818 (inactive) in experiment [6]. In experiment [5], the NADPH fluorescence slope was -3.4e-05 (inactive).

`O=S(=O)(c1ccc2c(c1)nc1n2CCC1)N1CCOCC1`: the cell count in experiment [1] turned out to be 519. Also, the inhibition in experiment [1] is -1.9% (inactive); in experiment [3], -18.9% (inactive); in experiment [7] it was -4.44% (inactive); in experiment [8] it was 13.8% (inactive). For the same compound, in experiment [2], the inhibition of aggregation was -0.2% (inactive). The nuclei count in experiment [2] is 96.3%; in experiment [3], 107%. Moreover, the fluorescence slope in experiment [4] is -0.423 (inactive); in experiment [6], 0.00774 (inactive). Moreover, in experiment [5], the NADPH fluorescence slope is 2.5e-05 (inactive).

As to `COCc1cc(C)nc(SCC(=O)Nc2cccc(C)c2C)c1C#N`, the cell count in experiment [1] came out at 578. Moreover, the inhibition in experiment [1] was -25.9% (inactive); in experiment [3] it was -62.6% (inactive); in experiment [7], -2.58% (inactive); in experiment [8] it was 38.1% (inactive). In addition, in experiment [2], the inhibition of aggregation was -17.5% (inactive). Moreover, the nuclei count in experiment [2] was found to be 98%; in experiment [3], 107%. In addition, the values for the fluorescence slope in experiment [4] and in experiment [6] were -0.432 (inactive) and 0.0109 (inactive), respectively. In addition, the NADPH fluorescence slope in experiment [5] is 2.4e-05 (inactive).

Consider `O=C(Nc1ccc2oc(-c3ccncc3)nc2c1)c1cccs1`, for which the cell count in experiment [1] is 159. Moreover, the inhibition in experiment [1] is 108% (active); in experiment [3] it was 14.7% (inactive); in experiment [7], -55.9% (inactive); in experiment [8], -120% (inactive). Also, the inhibition of aggregation in experiment [2] was -8.6% (inactive). For the same compound, the nuclei count in experiment [2] came out at 103%; in experiment [3], 113%. Also, the fluorescence slope in experiment [4] is -0.346 (inactive); in experiment [6] it was 0.00345 (inactive). Moreover, the NADPH fluorescence slope in experiment [5] was -0.000115 (inactive).

Consider `Cn1nc(C(=O)Nc2cccc(C(F)(F)F)c2)ccc1=O`, for which the cell count in experiment [1] amounted to 357. Further, the inhibition in experiment [1] is 9.9% (inactive); in experiment [3], -46.7% (inactive); in experiment [7], 5.35% (inactive); in experiment [8] it was -5.97% (inactive). In experiment [2], the inhibition of aggregation was -1.2% (inactive). The nuclei count in experiment [2] turned out to be 100%; in experiment [3], 104%. The fluorescence slope in experiment [4] is -0.576 (inactive); in experiment [6], 0.00652 (inactive). Moreover, the NADPH fluorescence slope in experiment [5] is 4e-05 (inactive).

In the case of `COc1ccc(C(NC(=O)c2ccco2)c2ccc(OC)c(OC)c2)cc1` (centres undefined), the cell count in experiment [1] was 373. Also, the inhibition in experiment [1] is 27.4% (active); in experiment [3], -24.8% (inactive); in experiment [7] it was 6.11% (inactive); in experiment [8], 18.1% (inactive). The inhibition of aggregation in experiment [2] is -4.2% (inactive). In addition, the results for the nuclei count in experiment [2] and in experiment [3] were 104% and 114%, respectively. Besides, the fluorescence slope was -0.326 (inactive) in experiment [4] and 0.00496 (inactive) in experiment [6]. The NADPH fluorescence slope in experiment [5] was -6.7e-05 (inactive).

For the compound `Cc1noc(NS(=O)(=O)c2ccc(N3C(=O)c4ccccc4C3=O)cc2)c1C`, the cell count in experiment [1] came out at 754. Moreover, the inhibition in experiment [1] is -11.1% (inactive); in experiment [3], -0.4% (inactive); in experiment [7], 6.19% (inactive); in experiment [8], 25.2% (inactive). Further, the inhibition of aggregation in experiment [2] is 6.1% (inactive). Moreover, the nuclei count was 104% in experiment [2] and 93.6% in experiment [3]. For the same compound, the fluorescence slope in experiment [4] was -0.533 (inactive); in experiment [6] it was 0.00521 (inactive). Further, the NADPH fluorescence slope in experiment [5] was -3.7e-05 (inactive).

As to `CCC1Cc2c(nc3c4c(nc(N5CCOCC5)c(C#N)c24)NC(C)=N3)O1` (centres undefined), the cell count in experiment [1] was 657. Besides, the inhibition in experiment [1] was 0.8% (inactive); in experiment [3], 43.9% (inactive); in experiment [7] it was 14.3% (inactive); in experiment [8], 1.06% (inactive). Besides, in experiment [2], the inhibition of aggregation is 7.2% (inactive). Also, the nuclei count in experiment [2] was 92.3%; in experiment [3], 97.4%. Further, the fluorescence slope was -0.35 (inactive) in experiment [4] and 0.00571 (inactive) in experiment [6]. The NADPH fluorescence slope in experiment [5] is -1.8e-05 (inactive).

Regarding `CCOc1ccccc1C1CC(=O)NC(SCC)=C1C#N` (centres undefined), the cell count in experiment [1] was determined as 465. The inhibition in experiment [1] was -13% (inactive); in experiment [3], -10% (inactive); in experiment [7], 9.15% (inactive); in experiment [8] it was 17.5% (inactive). The inhibition of aggregation in experiment [2] is 18.7% (inactive). Besides, the nuclei count was 84.4% in experiment [2] and 130% in experiment [3]. Also, the fluorescence slope in experiment [4] was -0.326 (inactive); in experiment [6] it was 0.00457 (inactive). The NADPH fluorescence slope in experiment [5] is -7.3e-05 (inactive).

`CN=C(C)C1=C(O)C(C(=O)OC)C(C)(C)CC1=O` (centres undefined): in experiment [1], the cell count worked out at 506. The inhibition in experiment [1] is 5% (inactive); in experiment [3], -187% (inactive); in experiment [7] it was 16.6% (inactive); in experiment [8] it was 16.6% (inactive). In experiment [2], the inhibition of aggregation was -7.4% (inactive). In addition, the nuclei count in experiment [2] is 108%; in experiment [3], 122%. Moreover, the fluorescence slope in experiment [4] was -0.54 (inactive); in experiment [6] it was 0.00531 (inactive). Further, the NADPH fluorescence slope in experiment [5] was -0.00011 (inactive).

`CCOC(=O)c1cc(C)n(CCCN2CCOCC2)c1C`: in experiment [1], the cell count came out at 678. Moreover, the inhibition in experiment [1] is 2.6% (inactive); in experiment [3], -162% (inactive); in experiment [7], 0.506% (inactive); in experiment [8] it was 19.3% (inactive). Further, the inhibition of aggregation in experiment [2] is -5.8% (inactive). Moreover, the figures for the nuclei count in experiment [2] and in experiment [3] were 114% and 109%, respectively. Besides, the fluorescence slope in experiment [4] is -0.473 (inactive); in experiment [6] it was 0.00505 (inactive). Also, the NADPH fluorescence slope in experiment [5] was 1.5e-05 (inactive).

With `CCSC1(SCC)N=C(N)C2(C#N)C(c3ccccc3)NC(C)=C(C)C12C#N` (centres undefined), the cell count in experiment [1] was found to be 422. In addition, the inhibition is 2% (inactive) in experiment [1], -15.4% (inactive) in experiment [3], 7.48% (inactive) in experiment [7] and 17.3% (inactive) in experiment [8]. The inhibition of aggregation in experiment [2] was 13.7% (inactive). Moreover, the nuclei count in experiment [2] stood at 108%; in experiment [3], 120%. In addition, the fluorescence slope in experiment [4] was -0.401 (inactive); in experiment [6], 0.00608 (inactive). Moreover, the NADPH fluorescence slope in experiment [5] is -1.2e-05 (inactive).

The inhibition is the change of the read-out against control, counted positive when it falls.
